What was measured:
[1] = species on record: Rattus norvegicus; assay: Distribution in rat liver after 24 hr postinjection; type: ADME, organism-based; settings: in vivo
Procedure, shortened: (§1)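 ⁶⁴Cu-labeled complexes, at NCA and CA levels, were diluted in saline and injected into mature female Sprague–Dawley rats (180–200 g; n = 4). Each rat received up to 0.2 mL carrying 22 μCi. Rats were sacrificed at set times after injection, including 24 h. Organs were excised, weighed and counted against a weighed, counted standard. Values are %ID/g and %ID/organ ± sd.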

[2] = species on record: Rattus norvegicus; assay: Distribution in rat kidney 24 hr postinjection; type: ADME, organism-based; settings: in vivo; procedure, shortened: as §1
[3] = species on record: Rattus norvegicus; assay: Distribution in rat blood after 24 hr postinjection; type: ADME, organism-based; settings: in vivo; procedure, shortened: as §1
[4] = Partition coefficient (logP); type: physicochemical; settings: octanol/water
Procedure, shortened: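 Each ⁶⁴Cu complex was partitioned between octanol and water, shaken 1 h at room temperature, and 100 μL from each phase was counted. Log P is the log of the octanol/water count ratio, averaged over five samples.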

Row | Compound | Biodistribution [1] | Biodistribution [2] | Biodistribution [3] | logP [4]
1 | Cu-(4,8,11-Tris-carboxymethyl-1,4,8,11tetraaza-cyclotetradec-1-yl)-acetic acid | 0.49 | 0.21 | 0.21 | –
2 | CCN(CC)C(=O)CN1CCCN2CCN(CCCN(CC(=O)N(CC)CC)CC2)CC1 | – | – | – | -1.95
3 | C1CNCCN2CCCNCCN(C1)CC2 | – | – | – | -2.11

Results, then the compound that gave them:

Row | Biodistribution [1] | Biodistribution [2] | Biodistribution [3] | logP [4] | Compound
4 | 0.7 | 0.097 | 0.23 | – | Cu-1,4,8,11tetraaza-Cyclotetradecane-2,10-dione
5 | – | – | – | -2.3 | NC(=O)CCN1CCCN2CCN(CCC(N)=O)CCCN(CC1)CC2
